Screening data: PubChem BioAssay, several laboratories
In the library only some 9.2% were active in any assay of this set; here they are far more common.
Autophagy HCS: autophagy modulation, high-content screen; MEF GFP-LC3 puncta imaging; test concentration mostly 10 µM; calls only at 10 µM (by protocol); hit rate 0.98% among 190,000; AID 463193;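 active = percentage of spot-positive cells more than 3 SD above its plate mean, without a fluorescence outlier flag or 80% toxicity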;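 also: spot-positive cell cutoff set from DMSO-treated cells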
PTEN del growth: PTEN-deleted cell growth suppression | HCT116 PTEN-null viability, CellTiter-Glo, 60 h; stronger effect = lower value | viability, % at 10 µM | hit rate 1.2% among 140,000 | AID 827;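 active = viability at or below a set limit, 4 SD under the median of all tested compounds, cut at about 3.7% in these data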;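 also: PTEN knockout HCT116 line with beta catenin targeted HCT116 as companion control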
Lmaj promast: Leishmania major promastigote growth inhibition; Leishmania major promastigotes, resazurin fluorescence viability; inhibition, % at 10 µM; hit rate 9% among 200,000; AID 1063; in the data active = inhibition above about 50%;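 also: promastigotes grown with compound for 44 hours at 28 °C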
Dynein cargo inh: dynein cargo transport inhibition. 3617.4 mouse cells, GR-EGFP nuclear translocation imaging; test concentration mostly 20 µM; stimulated with dexamethasone, 1 µM; stronger effect = lower value. z-score, hits read low. hit rate 0.47% among 220,000;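 active = plate z-score of nuclear minus cytoplasmic receptor signal below a set negative limit, without overly bright fluorescence or cell loss, cut at about -3.5 in these data, passing the limit was not always enough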;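 also: z-score of nuclear minus cytoplasmic ring GR-EGFP intensity difference per well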
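medium = tetracycline-free induction medium containing charcoal-stripped FBS | probe or stimulus = dexamethasone, 1.0 µM final | timing = 48 h induction, then 1 h compound, then 30 min agonist, 37 °C | detection = automated 10x imaging of fixed Hoechst-stained cells | read-out basis = nuclear versus cytoplasmic GR-EGFP signal, averaged per well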
bCat KO growth: beta-catenin-lacking colon tumor cell growth suppression. HCT116 beta-catenin knockout viability, CellTiter-Glo, 60 h; stronger effect = lower value. viability, % at 10 µM. hit rate 1.5% among 140,000. AID 818;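 active = viability at or under a set limit, the compound median less 4 SD, cut at about 6% in these data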;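 also: 0% = Hyamine 1622 control at 20 µM and 100% = untreated cell control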
Numbers without * were called inactive; i = inactive; . = no result shown; + = active, no number.

SMILES	Autophagy HCS	PTEN del growth	Lmaj promast	Dynein cargo inh	bCat KO growth
Cc1ccccc1N1C(=O)CN(Cc2sccc2C)C1=S	i	84.0	92.8*	-0.405	80.8
C/C(=N\NC(=O)c1ccc(CN2CCOCC2)cc1)c1ccc([N+](=O)[O-])cc1	i	98.3	77.2*	-0.511	95.9
Cc1oc(-c2ccc(Cl)cc2)nc1CN1CCC(C(=O)NCc2cccs2)CC1	i	66.5	2.7	3.04	68.3
c1cc(Nc2cccc3nccnc23)c2nccnc2c1	i	.	-0.7	0.831	.
CCOc1ccc(OCc2cccc(C(=O)N/N=C/c3cccnc3)c2)cc1	i	101.1	58.1*	-0.831	91.7
CCOc1cc(CNCCO)cc(Br)c1OCc1cccs1	i	51.8	100.5*	-0.0701	63.0
Cc1cc(NC(=O)c2cccc(S(=O)(=O)N3CCCCCC3)c2)n(-c2ccccn2)n1	i	84.0	13.8	0.4	71.7
O=S(=O)(c1ccc(Cl)cc1)N1CCC(O)(CN2CCN(Cc3ccccc3)CC2)CC1	i	.	100.0*	-0.464	.
CCCNS(=O)(=O)c1ccc(CCC(=O)N2CCN(c3ccc(OC)cc3)CC2)cc1	i	83.2	2.1	-1.3	84.7
CNC(=S)N(Cc1cccs1)Cc1cc2ccc(OC)cc2[nH]c1=O	i	70.6	70.3*	0.124	81.0
O=C1C2C3C=CC(CO)(O3)C2C(=O)N1c1ccccc1-c1ccccc1 (stereo not drawn)	i	107.0	-4.6	-5.74*	93.2
O=C(CSc1nnnn1-c1ccc(Cl)c(C(=O)O)c1)NC(c1ccccc1)c1ccccc1	.	.	.	2.46	.
CCCCCCN=C(C)c1ccccc1O	.	.	.	1.11	.
CN1CCN(C(=O)CCN2C(=O)S/C(=C/c3ccc(Cl)cc3)C2=O)CC1	i	.	32.3	-1.27	.
CCCn1nnc(NC(=O)/C=C/c2cc(Br)ccc2OC)n1	i	.	15.3	0.203	.
CN1/C(=C\C(=O)COC(=O)Cn2nnc(-c3ccccc3)n2)C(C)(C)c2ccccc21	i	17.6	90.1*	1.78	16.7
O=[N+]([O-])c1cccc(/C=C/c2nc(C=Nc3ccc4ccccc4c3)c(O)o2)c1	+	2.7*	-0.2	-0.788	17.8
CC(=O)N1CC(=O)N=C1SCC(=O)Nc1nc(C)c(-c2ccccc2)s1	i	.	95.7*	-2.06	.
CC(C)(C)n1nnnc1C(c1ccc(C(F)(F)F)cc1)N(Cc1ccc(F)cc1)Cc1ccco1 (stereo not drawn)	i	11.3	77.1*	-0.0236	7.8
C=CCn1c(=NC(=O)c2ccc(S(=O)(=O)N3CCc4ccccc4C3)cc2)sc2cc(S(N)(=O)=O)ccc21	i	1.7*	9.4	1.48	1.4*
c1coc(CN(Cc2ccco2)c2ncnc3c2oc2ccccc23)c1	i	20.7	22.4	-0.984	28.5
COc1ccc(-c2cc(C(F)(F)F)n3nc(C(=O)Nc4c(C)n(C)n(-c5ccccc5)c4=O)cc3n2)cc1	i	.	0.1	-0.265	.
CCSCCc1nnc(NC(=O)Nc2cccc(C(F)(F)F)c2)s1	i	3.7*	5.2	-0.873	4.5*
CC(C)=CCC/C(C)=C/CC(C)(C)CNCCN1CCNCC1	i	1.2*	100.4*	i	1.1*
CN(c1ccccc1)S(=O)(=O)c1cccc(NC(=O)Cn2cnc3ccccc3c2=O)c1	i	70.6	97.8*	-0.328	69.0
SMILES	Autophagy HCS	PTEN del growth	Lmaj promast	Dynein cargo inh	bCat KO growth
O=C(c1ccco1)N1CCN(C(=O)c2ccccc2NS(=O)(=O)c2ccc(F)cc2)CC1	i	.	8.2	1.69	.
COCCn1c(=NC(=O)c2ccc(S(=O)(=O)N3CCCc4ccccc43)cc2)sc2cc(S(C)(=O)=O)ccc21	i	81.0	99.9*	-0.998	87.2
O=C(NCC1CCCO1)C(c1ccc(F)cc1)N(CC1CCCO1)C(=O)c1ccc(-c2ccccc2)[nH]1 (stereo not drawn)	i	.	17.7	-0.849	.
CS(=O)(=O)Cc1cc(N2CCCC2)nc(-c2ccccc2)n1	i	.	60.9*	-0.661	.
CC1CCN(C(=O)c2ccc(S(=O)(=O)Cc3ccccc3F)c([N+](=O)[O-])c2)CC1	i	11.1	92.7*	-0.493	14.1
COc1ccccc1CN(Cc1cc2cc(C)ccc2[nH]c1=O)Cc1nnnn1Cc1ccco1	i	62.9	60.9*	0.692	61.2
CCOC(=O)C1(Cc2ccccc2)CCN(Cc2cccc(OC)c2O)CC1	i	.	67.5*	0.397	.
Cc1cc(C)c(S(=O)(=O)c2ccccc2C)c(SCC(C)C)n1	i	76.8	92.0*	-0.895	65.4
Cc1ccnc(NS(=O)(=O)c2ccc(NC(=O)C3COc4ccccc4O3)cc2)n1 (stereo not drawn)	i	.	-4.3	2.18	.
CCC(=O)Nc1cccc(C(=O)/C=C/c2cc(Br)ccc2OC)c1	i	0.7*	100.4*	-2.03	0.8*
COc1cc(Nc2ccccc2Cl)c([N+](=O)[O-])nc1[N+](=O)[O-]	i	48.3	83.5*	2.05	53.5
O=C(C[n+]1cccc(NC(=O)c2ccccc2)c1)c1ccc(NC(=O)c2ccccc2)cc1	i	64.1	71.5*	-0.948	66.8
CN(Cc1cn(-c2ccccc2)nc1-c1ccc2c(c1)OCO2)Cc1nccn1C	+	.	24.4	-0.313	.
Clc1ccc(CNCCC2=CCCCC2)cc1	i	72.9	89.8*	-1.35	72.3
O=C(Nc1ccccc1)c1ccc(S(=O)(=O)N2CCCC2)cc1	i	99.5	-1.0	0.0246	94.9
COc1cccc(CC2(CO)CCCN(Cc3cc4ccccc4[nH]3)C2)c1 (stereo not drawn)	i	.	74.1*	-0.548	.
Nc1nnnn1NCc1cccc(OCc2ccccc2)c1	i	95.3	1.1	-1.16	82.0
Cc1ccc(NC(=O)CCC(=O)OCC(=O)c2ccc(Oc3ccc([N+](=O)[O-])cc3)cc2)c(C)c1	i	93.2	-3.5	-0.364	89.2
CN(C)/C=N/c1sc2c(c1C#N)CC(C)(C)NC2(C)C	i	102.2	3.1	-0.037	96.5
COc1ccc(-n2c(=O)c3c4c(sc3n(CC(N)=O)c2=O)CCCCC4)cc1	.	.	.	0.0327	.
O=[N+]([O-])c1ccc(CN2CCN(Cc3c[nH]c4ccccc34)CC2)cc1	i	.	83.2*	2.1	.
Fc1ccc(Nc2cccc3nccnc23)cc1	i	85.1	50.4*	-0.456	79.8
CN(c1cnn(-c2ccccc2)c(=O)c1Cl)n1cccc1	.	.	.	-0.125	.
O=S(=O)(c1ccccc1F)N(Cc1ccco1)Cc1nnc(-c2ccccc2Br)o1	i	84.0	65.1*	-0.989	79.4
O=C(/C=C/c1ccc(O)cc1)c1ccc(O)cc1O	i	18.6	84.7*	-1.78	19.1
O=C(Nc1ccc(O)c2c(=O)cc(-c3cccc(Cl)c3)oc12)c1ccc(F)cc1	.	.	.	1.09	.
